19 compounds from ChEMBL document CHEMBL1153971, “Design, synthesis, biological evaluation and molecular modelling studies of novel quinoline derivatives against Mycobacterium tuberculosis” (Bioorg Med Chem, 2009) can be followed below.

≈ marks a conversion by molar mass, not a printed value.

The test system of data set [1] is Mycobacterium tuberculosis. In words: Antimycobacterial activity against Mycobacterium tuberculosis H37Rv ATCC 27294 at 6.25 ug/mL by radiometric method. The class given is functional.
In data set [2] the test system is Mycobacterium tuberculosis. In words: Antimycobacterial activity against Mycobacterium tuberculosis H37Rv ATCC 27294 assessed as growth index at 6.25 ug/mL after 3 days by radiometric method. It counts as functional. The method, boiled down:
(§1)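 M. tuberculosis H37Rv (ATCC 27294) in a BACTEC 460 radiometric culture. A single 6.25 µg/mL dose was given on day 1. Growth index was read daily from day 1 to day 9 against an untreated culture and an isoniazid-treated culture under identical conditions. Three independent readings were taken. Compounds were dissolved in DMSO.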

Data set [3] is described as follows: Cytotoxicity against human THP1 cells assessed as cell viability at 10 ug/100 mL after 72 hrs by MTT assay. It counts as cell-based. The following applies: THP-1 cells, read-out: Activity. The method, boiled down:
(§2)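 Monocytic THP-1 cells were seeded at 10,000 cells/100 µL and cultured at 37 °C in 5% CO2. Compounds were added at 1 or 10 µg/100 µL, with medium plus DMSO as live control. After 24 or 72 h, MTT (stock 5 mg/mL) was added for 4 h, then isopropanol. Absorbance was read at 540 nm and reported as percent viability. Triplicates, mean of three readings.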

Data set [4] has as its system Mycobacterium tuberculosis. In words: Antimycobacterial activity against Mycobacterium tuberculosis H37Rv ATCC 27294 assessed as growth index at 6.25 ug/mL after 9 days by radiometric method. It counts as functional. Put shortly: as §1
Data set [5] relates to Mycobacterium tuberculosis. Nature of the data set: Antimycobacterial activity against Mycobacterium tuberculosis H37Rv ATCC 27294 assessed as growth index at 6.25 ug/mL after 6 days by radiometric method. The class given is functional. The method, boiled down: as §1
Data set [6] concerns Mycobacterium tuberculosis. In words: Antimycobacterial activity against Mycobacterium tuberculosis H37Rv ATCC 27294 assessed as growth inhibition at 6.25 ug/mL after 7 to 9 days by radiometric method. The settings on record: read-out: GI. The class given is functional. The method, boiled down: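 Single-concentration screen against H37Rv (ATCC 27294) by the BACTEC 460 radiometric method. Compound was added once at 6.25 µg/mL on day one. […] DMSO was the vehicle.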

The nature of data set [7]: Cytotoxicity against human THP1 cells assessed as cell viability at 10 ug/100 mL after 24 hrs by MTT assay. It counts as cell-based. The following applies: THP-1 cells, read-out: Activity. Put shortly:
as §2
On the technique in general: Formazan colour is commonly taken as a measure of viable cells.

Data set [8] concerns Mycobacterium tuberculosis. Nature of the data set: Antimycobacterial activity against Mycobacterium tuberculosis H37Rv ATCC 27294 by radiometric method. It counts as functional. Put shortly:
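MIC against H37Rv by the BACTEC radiometric method. Five concentrations were tested: 6.25, […], 1.56, 0.78 and 0.39 µg/mL. Compounds were dissolved in DMSO.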

Data set [9] is described as follows: Cytotoxicity against human THP1 cells assessed as cell viability at 1 ug/100 mL after 72 hrs by MTT assay. The class given is cell-based. The settings on record: THP-1 cells, read-out: Activity. The method, boiled down:
as §2

The subject of data set [10] is Mycobacterium tuberculosis. In words: Antimycobacterial activity against Mycobacterium tuberculosis H37Rv ATCC 27294 assessed as growth index at 6.25 ug/mL after 4 days by radiometric method. It counts as functional. The method, boiled down: as §1
A short description of data set [11]: Cytotoxicity against human THP1 cells assessed as cell viability at 1 ug/100 mL after 24 hrs by MTT assay. The following applies: THP-1 cells, read-out: Activity. It counts as cell-based. Put shortly:
as §2

The test system of data set [12] is Mycobacterium tuberculosis. In words: Antimycobacterial activity against Mycobacterium tuberculosis H37Rv ATCC 27294 assessed as growth index at 6.25 ug/mL after 7 days by radiometric method. The class given is functional. Put shortly: as §1
Data set [13] concerns Mycobacterium tuberculosis. Nature of the data set: Antimycobacterial activity against Mycobacterium tuberculosis H37Rv ATCC 27294 assessed as growth index at 6.25 ug/mL after 2 days by radiometric method. The class given is functional. Put shortly: as §1
Data set [14] deals with Mycobacterium tuberculosis. In words: Antimycobacterial activity against Mycobacterium tuberculosis H37Rv ATCC 27294 assessed as growth index at 6.25 ug/mL after 5 days by radiometric method. The class given is functional. The method, boiled down:
as §1

Data set [15] relates to Mycobacterium tuberculosis. In words: Antimycobacterial activity against Mycobacterium tuberculosis H37Rv ATCC 27294 assessed as growth index at 6.25 ug/mL after 1 day by radiometric method. It counts as functional. Put shortly: as §1
Data set [16] concerns Mycobacterium tuberculosis. Nature of the data set: Antimycobacterial activity against Mycobacterium tuberculosis H37Rv ATCC 27294 assessed as growth index at 6.25 ug/mL after 8 days by radiometric method. It counts as functional. The method, boiled down: as §1

Compound `COC(=O)C(C(=O)N1CCCC1)C(c1ccccc1)c1cc2cc(Br)ccc2nc1OC` (centres undefined) showed an inhibition at 6.25 µg/mL in data set [1] of 5%.
For the compound `COc1nc2ccc(Br)cc2cc1C(Nc1ccc2oc(=O)ccc2c1)c1ccccc1` (racemic), the Growth_index came to 37 in data set [2]; 55 in [4]; 48 in [5]; 45 in [10]; 53 in data set [12]; 27 in data set [13]. Moreover, the values for the Growth_index in data set [14], in data set [15] and in [16] were 52, 15 and 53, respectively. Further, in data set [3], the viability at 72 h, 10 ug/100 mL was 100%. Moreover, the inhibition of growth at 6.25 µg/mL in [6] was determined as 92.5%. In addition, the viability at 24 h, 10 ug/100 mL in data set [7] was found to be 100%. The minimum inhibitory concentration (MIC) in data set [8] came to 6.25 mg/L (≈ 12.8 µM). Moreover, in data set [9], the viability at 72 h, 1 ug/100 mL was determined as 100%. The viability at 24 h, 1 ug/100 mL in [11] amounted to 100%. In [1], this compound came in with an inhibition at 6.25 µg/mL of 92.5%.
Compound `COc1nc2ccc(Br)cc2cc1C(c1ccccc1)N1CCOCC1` (centres undefined) showed an inhibition at 6.25 µg/mL in data set [1] of 69%.
In data set [1], `COC(=O)C(C(=O)n1cccn1)C(c1ccccc1)c1cc2cc(Br)ccc2nc1OC` (mixture of isomers) registered an inhibition at 6.25 µg/mL of 22%.
As for `COc1nc2ccc(Br)cc2cc1C(c1ccccc1)n1cccn1` (racemic), the Growth_index in data set [2], in [4], in data set [5], in [10], in data set [12] and in data set [13] was 0 throughout. Moreover, the Growth_index in data set [14] was 0; in [15] it was 1; in [16] it was 0. Moreover, the viability at 72 h, 10 ug/100 mL in [3] came out at 98%. The inhibition of growth at 6.25 µg/mL in [6] is 99.5%. Also, the viability at 24 h, 10 ug/100 mL in data set [7] is 75%. The compound also had a minimum inhibitory concentration (MIC) in data set [8] of 6.25 mg/L (≈ 15.9 µM). In addition, the viability at 72 h, 1 ug/100 mL in data set [9] came out at 100%. Also, the viability at 24 h, 1 ug/100 mL in data set [11] came out at 71%. Moreover, testing at 6.25 µg/mL in [1] gave an inhibition of 99.5%.
For `COc1nc2ccc(Br)cc2cc1C(c1ccccc1)n1ccnc1` (racemic), the Growth_index was determined as 25 in [2]; 56 in data set [4]; 33 in [5]; 28 in data set [10]; 35 in data set [12]; 22 in data set [13]. For the same compound, the values for the Growth_index in data set [14], in data set [15] and in [16] were 34, 12 and 35, respectively. For the same compound, in [3], the viability at 72 h, 10 ug/100 mL is 67%. In addition, in data set [6], the inhibition of growth at 6.25 µg/mL is 94.2%. The viability at 24 h, 10 ug/100 mL in data set [7] amounted to 56%. In addition, the MIC in data set [8] is 6.25 mg/L (≈ 15.9 µM). Moreover, the viability at 72 h, 1 ug/100 mL in data set [9] amounted to 67%. The viability at 24 h, 1 ug/100 mL in data set [11] is 74%. For the same compound, 6.25 µg/mL produced 94.2% inhibition in data set [1].
For the compound `NNC(=O)c1ccncc1` [ISONIAZID], the inhibition of growth at 6.25 µg/mL in data set [6] came to 99.3%.
Turning to `COC(=O)C(C(=O)N1CCOCC1)C(c1ccccc1)c1cc2cc(Br)ccc2nc1OC` (centres undefined), in [1], 6.25 µg/mL produced 5% inhibition.
On to `CCOC(=O)C1CCN(C(c2ccccc2)c2cc3cc(Br)ccc3nc2OC)CC1` (centres undefined), for which at 6.25 µg/mL the inhibition in data set [1] was 16%.
In data set [1], `COc1nc2ccc(Br)cc2cc1C(NCc1ccncc1)c1ccccc1` (centres undefined) displayed an inhibition at 6.25 µg/mL of 17%.
On to `COc1nc2ccc(Br)cc2cc1C(c1ccccc1)N1CCN(c2cccc(C(F)(F)F)c2)CC1` (centres undefined), for which the Growth_index in data set [2], in [4], in data set [5], in data set [10], in data set [12] and in data set [13] was 0 in each case. Besides, the Growth_index is 0 in data set [14], 1 in data set [15] and 0 in [16]. The viability at 72 h, 10 ug/100 mL in data set [3] amounted to 97%. Further, the inhibition of growth at 6.25 µg/mL in [6] turned out to be 100%. In addition, the viability at 24 h, 10 ug/100 mL in data set [7] amounted to 97%. In addition, the lowest concentration to inhibit growth in data set [8] (MIC) was 6.25 mg/L (≈ 11.2 µM). In addition, in [9], the viability at 72 h, 1 ug/100 mL was determined as 100%. The viability at 24 h, 1 ug/100 mL in data set [11] stood at 87%. This compound also yielded an inhibition at 6.25 µg/mL in data set [1] of 100%.
Regarding `COC(=O)C(C(=O)N1CCN(c2cccc(C(F)(F)F)c2)CC1)C(c1ccccc1)c1cc2cc(Br)ccc2nc1OC` (centres undefined), in [1], the inhibition at 6.25 µg/mL came out at 8%.
For the compound `CCOC(=O)C1CCCN1C(c1ccccc1)c1cc2cc(Br)ccc2nc1OC` (centres undefined), the inhibition at 6.25 µg/mL in data set [1] was 18%.
On to `CCOC(=O)C(c1cccc2ccccc12)C(c1ccccc1)c1cc2cc(Br)ccc2nc1OC` (mixture of isomers), for which the inhibition at 6.25 µg/mL in data set [1] was 0%.
Still for that read-out and setting: then `COc1nc2ccc(Br)cc2cc1C(c1ccccc1)n1ccc2ccccc21` (centres undefined), with 8%.
`COc1nc2ccc(Br)cc2cc1C(c1ccccc1)n1nnnc1C` (centres undefined): in data set [1], at 6.25 µg/mL the inhibition was 14%.
Regarding `COC(=O)C(C(=O)N1CCCCC1)C(c1ccccc1)c1cc2cc(Br)ccc2nc1OC` (centres undefined), in data set [1], testing at 6.25 µg/mL gave an inhibition of 11%.
Consider `COc1nc2ccc(Br)cc2cc1C(c1ccccc1)N1CCCCC1` (centres undefined), for which, in data set [1], 6.25 µg/mL produced 53% inhibition.
Still for that read-out and setting: under `COc1nc2ccc(Br)cc2cc1C(c1ccccc1)n1cnc([N+](=O)[O-])c1` (centres undefined) stands 14%.

What is called inhibition is the share of the control response that was lost under treatment. Read a low inhibition as a response near the control. What is called MIC is the lowest concentration found to suppress growth. High values mean a less susceptible organism, low ones a more susceptible organism.
